According to the array DNA melting data of Ke et al. (doi:10.1101/2024.01.08.574731):

Legend:
[1] = melting temperature; fluorescence melt of hairpins on a sequencing array, two-state fit, raised by 9.35 °C to match UV melts; settings: sodium 0.088 M
Procedure, shortened: (§1)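 Melting temperature and folding enthalpy were derived from bootstrapped two-state fits. The fitted temperatures were raised by 9.35 °C to agree with UV melts, and four replicates were combined by inverse variance. The underlying data were Cy3 fluorescence images of library hairpins, with annealed Cy3 and quencher oligos, on a sequenced MiSeq flow cell in 50 mM Na-HEPES pH 8.0, 25 mM NaCl, taken in 2.5 °C steps up to 60 °C, normalised to pre-quench Cy3 and to control constructs.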

[2] = folding enthalpy; higher = less favourable; fluorescence melt of hairpins on a sequencing array, two-state fit; settings: sodium 0.088 M
Procedure, shortened: as §1

Row | Sequence | Tm [1] [°C] | folding enthalpy [2] [kcal/mol]
1 | GACTTCCGAAAGGAGGTC (((.(((....))).))) | 54.8 | -36.6
2 | GGGAATGGAAACACTCCC ((((.((....)).)))) | 36.9 | -29.3
3 | GCGATCGAAAGATCCGC ((((((....))).))) | 52 | -28.8
4 | GCTGCCGGAAACGGCAAC (.(((((....))))).) | 47.4 | -10.9
5 | GATCCTGAAGAGGATC ((((((....)))))) | 55.4 | -36.2
6 | GTTTAACGAAAGTTCAAC (((.(((....))).))) | 36 | -20.9
7 | GGTTTAACGAAAGTTACC (((..(((....)))))) | 29.6 | -14.6
8 | GATCGTGCGGACGATC ((((((....)))))) | 54.4 | -38.6
9 | GTGTTCGAAAGAACAC ((((((....)))))) | 68.6 | -31.5
10 | GCGACCGAAAGGTCACGC ((((((....)))..))) | 61.1 | -16.9
11 | CTGTCGAAAGACAG (((((....))))) | 67.5 | -21.3
12 | GGTGGCGAAAGCCGCACC ((((((....)))..))) | 47.7 | -9.89
13 | GTCCTGCGAAAGCACGAC (((.(((....))).))) | 42.6 | -21.4
14 | GCGTTGCGAAAGCTCCGC (((..((....))..))) | 54.6 | -17.9
15 | GCGCAACCGAAAGGTCGC (((..(((....)))))) | 55 | -23.9
16 | GATCTTTGGTAAGATC ((((((....)))))) | 42.5 | -30.8
17 | ATCGAGAAATCGAT (((((....))))) | 39.5 | -23.9
18 | GGGCTTGGAAACAAACCC (((.(((....))).))) | 43.8 | -32.8
19 | GCGAAGCGAAAGCTACGC (((.(((....))).))) | 55 | -40.4

Row | Sequence | Tm [1] [°C] | folding enthalpy [2] [kcal/mol]
20 | GATCATCCTCATGATC ((((((....)))))) | 45.7 | -33.4
21 | GATCCCCACGGGATC ((((((...)))))) | 63.4 | -34.9
22 | CTCAAGAAATTGAG (((((....))))) | 33.8 | -12.8
23 | GATCCCGTGTGGGATC ((((((....)))))) | 63.9 | -33.9
24 | GATCTGGGTGCAGATC ((((((....)))))) | 52.5 | -47.2
25 | CGGCACGGAAACGTTCCG (((.(((....))).))) | 47.9 | -24.5
26 | GGCGAGGGAAACTTCGCC (((((.(....).))))) | 57.4 | -50.1
27 | GAGGGCGAAAGCCTGCTC ((((((....)))..))) | 42.5 | -12.4
28 | GACTCGGGAAACTGAGTC (((((.(....).))))) | 52.7 | -37.2
29 | GCCTTAGGAAACTAAGGC (((((((....))))))) | 60.3 | -37
30 | GCGACGCGAAAGCTTAGC ((.(.((....)).).)) | 48.9 | -24.8
31 | GCTGGCGAAAGCCCAGC ((((((....))).))) | 65.7 | -23.1
32 | GACCCCCGAAAGGGCGTC (((.(((....))).))) | 55.4 | -25.1
33 | GCTAGGGGAAACCCCAGC (((.(((....))).))) | 49.1 | -29.8
34 | GAGCAGCGAAAGCTCTC (((.(((....)))))) | 47.4 | -17.6
35 | GATCTGTGTGCAGATC ((((((....)))))) | 56.4 | -46.9
36 | CGAAAACGGAAACGTTCG (((..(((....)))))) | 37 | -19.8
37 | GTAAATGCGAAAGCATAC (((..(((....)))))) | 29.3 | -10.9
38 | GGTGACCGAAAGGTACC (((.(((....)))))) | 49 | -21.8
